Measurements taken from ChEMBL document CHEMBL1132412, “Antagonists of the platelet P2T receptor: a novel approach to antithrombotic therapy” (J Med Chem, 1999).

How the values were obtained:
[1] = Platelet P2T receptor antagonist activity in human platelet assay; format: functional
Method in brief: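 Human washed platelets in modified Tyrode buffer, stimulated to aggregate with ADP; aggregation followed turbidimetrically. Inhibition measured across a concentration range, pIC50 calculated from the concentration-response. Mean of four determinations (nine for one compound).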

Rattus norvegicus = organism: Rattus norvegicus; experiment: Recovery of ADP-induced platelet aggregation 20 minutes post dose. mean of four determinations and spread of results; format: functional
Method in brief: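 Anesthetized rat; ADP-induced platelet aggregation measured 20 min after dosing to gauge recovery of aggregation (functional kinetics). Mean of four determinations, with spread of results.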

Row | Compound | Log IC50 [1] | Recovery of ADP-induced platelet aggregation (Rattus norvegicus)
1 | Nc1nc(SCCC(F)(F)F)nc2c1ncn2[C@@H]1O[C@H](COP(=O)(O)OP(=O)(O)C(Cl)(Cl)P(=O)(O)O)[C@@H](O)[C@H]1O | -8.87 | –
2 | Nc1ncnc2c1ncn2[C@@H]1O[C@H](COP(=O)(O)OP(=O)(O)C(Cl)(Cl)P(=O)(O)O)[C@@H](O)[C@H]1O | -3.5 | –
3 | CCSc1nc(N)c2ncn([C@@H]3O[C@H](COP(=O)(O)OP(=O)(O)C(Cl)(Cl)P(=O)(O)O)[C@@H](O)[C@H]3O)c2n1 | -6.53 | –
4 | CSCCNc1nc(SCCC(F)(F)F)nc2c1ncn2[C@@H]1O[C@H](COP(=O)(O)OP(=O)(O)C(Cl)(Cl)P(=O)(O)O)[C@@H](O)[C@H]1O [CANGRELOR] | -9.35 | 79%
5 | CCCSc1nc(NCCSC)c2ncn([C@@H]3O[C@H](COP(=O)(O)OP(=O)(O)C(Cl)(Cl)P(=O)(O)O)[C@@H](O)[C@H]3O)c2n1 | -9.42 | 33%
6 | Nc1ncnc2c1ncn2[C@@H]1O[C@H](COP(=O)(O)OP(=O)(O)C(F)(F)P(=O)(O)O)[C@@H](O)[C@H]1O | -3.5 | –
7 | CCCSc1nc(NCCOC)c2ncn([C@@H]3O[C@H](COP(=O)(O)OP(=O)(O)C(Cl)(Cl)P(=O)(O)O)[C@@H](O)[C@H]3O)c2n1 | -7.81 | 48%
8 | COCCNc1nc(SCCC(F)(F)F)nc2c1ncn2[C@@H]1O[C@H](COP(=O)(O)OP(=O)(O)C(Cl)(Cl)P(=O)(O)O)[C@@H](O)[C@H]1O | -8.02 | 64%
9 | CCCSc1nc(N)c2ncn([C@@H]3O[C@H](COP(=O)(O)OP(=O)(O)C(F)(F)P(=O)(O)O)[C@@H](O)[C@H]3O)c2n1 | -8.16 | –
10 | CCCSc1nc(N)c2ncn([C@@H]3O[C@H](COP(=O)(O)OP(=O)(O)C(Cl)(Cl)P(=O)(O)O)[C@@H](O)[C@H]3O)c2n1 | -8.6 | 93%
11 | O=P(O)(OC[C@H]1O[C@@H](n2cnc3c(NCC(F)(F)F)nc(SCCC(F)(F)F)nc32)[C@H](O)[C@@H]1O)OP(=O)(O)C(Cl)(Cl)P(=O)(O)O | -9.14 | 6%
12 | CCCSc1nc(NCC(F)(F)F)c2ncn([C@@H]3O[C@H](COP(=O)(O)OP(=O)(O)C(Cl)(Cl)P(=O)(O)O)[C@@H](O)[C@H]3O)c2n1 | -9.48 | 10%
